An excerpt weighted towards active compounds, which were near 1.9% of everything screened.
VIM-2 inh: VIM-2 metallo-beta-lactamase inhibitors, primary screen, biochemical, epi-absorbance readout, Pseudomonas aeruginosa enzyme | purified VIM-2, nitrocefin hydrolysis, epi-absorbance fluorescence | inhibition, % at 5.6 µM | actives 0.89% (n = 290,000);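 active = inhibition above the mean of all tested compounds plus 3 SD, cutoff set per screening run, cut at about 7.5% in these data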;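 note: red hydrolysis product quenches plate fluorescence so inhibitors raise well fluorescence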
core dimer inh: inhibitors of HCV core protein dimerization, primary screen, biochemical, TR-FRET, high-throughput | TR-FRET GST/Flag-core106 dimerization, 1536-well | inhibition, % at 5 µM | actives 0.33% (n = 300,000) | AID 1899, 2009;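 active = inhibition above the mean of all tested compounds plus 3 SD, set per screening campaign, cut at about 45% in these data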
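Assay system – GST-tagged and Flag-tagged HCV core protein residues 1-106 · Quantity – core106 proteins, GST 13.5 nM and Flag 17 nM · Benchmarks – unlabelled core106 and no-GST-core106 wells · Read-out basis – percent inhibition of core106 dimerization signal · Detection – time-resolved FRET, ex 340 nm, em 617 and 671 nm · Schedule – 4 h at 22.5 °C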
NadD block: inhibitors of S. aureus NadD, primary screen, biochemical, colorimetric, uHTS. actives 0.78% (n = 360,000). Nicotinate-nucleotide adenylyltransferase NadD (Staphylococcus aureus N315). purified NadD enzyme, colorimetric absorbance read-out. inhibition, % at 20 µM; in the data active = inhibition above about 26%
IMP-1 inh: IMP-1 metallo-beta-lactamase inhibitors, primary screen, biochemical, epi-absorbance readout, Pseudomonas aeruginosa enzyme. metallo-beta-lactamase IMP-1 (Pseudomonas aeruginosa). purified IMP-1, nitrocefin hydrolysis, epi-absorbance fluorescence. inhibition, % at 5.6 µM. actives 0.45% (n = 290,000). AID 1556, 2009;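 active = inhibition above the mean plus 3 SD of all compounds in the same screening run, cut at about 4.5% in these data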
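System: Purified recombinant IMP-1 metallo-beta-lactamase enzyme | Measured by: Fluorescence quenching readout, ex 480/em 530 nm | Replication: Singlicate | Incubation: 15 min preincubation plus 25 min reaction at 25 °C | Evaluation: Percent inhibition from optical density relative to buffer-blank wells | Benchmarks: DMSO with and without IMP-1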
Each line names hits and unclear results; the compound was inactive in the other large screens.

O=S(=O)(c1cccc(S(=O)(=O)N2CCC(N3CCCCC3)CC2)c1)N1CCOCC1	none (no result: core dimer inh, NadD block)
C=CCN1C(=O)/C(=C2/Sc3ccc(OC)cc3N2C)SC1=NCc1ccccc1	none
CCC(=O)Oc1ccc(C2NC(=O)c3ccccc3O2)cc1OC (stereo not drawn)	none
CCOC(=O)C(C)Sc1nnc2c3ccccc3n(C)c2n1 (stereo not drawn)	VIM-2 inh 8.8
O=C1CSC(=S)N1/N=C/c1c(F)cccc1F	IMP-1 inh 11.8
CCN1/C(=C/c2ccc3cc(C)ccc3[n+]2CC)Sc2ccc3sccc3c21	NadD block 44 (no result: VIM-2 inh, IMP-1 inh)
C=CCOc1ccc(C2C(C(=O)c3ccco3)=C(O)C(=O)N2c2nnc(C)s2)cc1 (stereo not drawn)	IMP-1 inh 5.2
CCCn1c(CCC(=O)O)ccc1-c1ccc(OC)cc1	core dimer inh 46
CCCCS(=O)(=O)N1CCCC(C(=O)Oc2ccc(Cl)cc2)C1 (stereo not drawn)	IMP-1 inh 6.0
O=C(COC(=O)C1CCN(c2ccc(C(F)(F)F)cn2)CC1)Nc1ncc(Cl)cc1Cl	none (no result: VIM-2 inh, core dimer inh, IMP-1 inh)
O=C(OCc1cc(=O)n2c(n1)sc1ccccc12)c1ccc(O)cc1O	none
Cc1cc(F)ccc1S(=O)(=O)Nc1ccccc1C(=O)Nc1ncn[nH]1	none
CCn1c(=O)c2cc(C(=O)NCCOC)sc2c2ccccc21	VIM-2 inh 8.3
CSCCC(NC(=O)COc1ccccc1)C(=O)NC1CCC(C)CC1 (stereo not drawn)	none (no result: VIM-2 inh, IMP-1 inh)
CN(C)C(=O)/C(=C\c1ccc(-c2cccc([N+](=O)[O-])c2)o1)NC(=O)c1ccccc1	VIM-2 inh 9.2
O=C(CSc1nc(-c2ccco2)cc(C(F)(F)F)n1)N1CCSCC1	none
Cc1onc(-c2ccccc2)c1C(=O)Nc1sc2c(c1C(N)=O)CCC2	core dimer inh 62
COc1ccc(NC(=O)C2(C)Cc3c(-c4cccc(C(N)=O)c4)ccnc3O2)cc1OC (stereo not drawn)	none (no result: VIM-2 inh, core dimer inh, IMP-1 inh)
O=C1CSC(=S)N1/N=C/C=C/c1ccccc1	core dimer inh 53.2
Cc1ccc(C(=O)CCC(=O)Nc2cc(C)ccn2)cc1	none (no result: VIM-2 inh, core dimer inh, IMP-1 inh)
CCn1c(C2CCN(S(=O)(=O)c3ccc(OC)cc3)CC2)n[nH]c1=S	none
CCOC(=O)C1CCN(C(=O)Nc2ccc3nc(-c4ccco4)c(-c4ccco4)nc3c2)CC1	core dimer inh 72, NadD block 66
CC(C)c1cccc(-c2ccc3c(c2)S(=O)(=O)c2cccc(C(=O)NCc4ccccc4Cl)c2C3=O)c1	NadD block 34 (no result: VIM-2 inh, core dimer inh, IMP-1 inh)
Cc1ccc(C(C)C)c(OCc2ccc(C(=O)N/N=C/c3ccc(O)cc3O)cc2)c1	none
CCN(CC)C(=O)c1[nH]cnc1C(=O)Nc1cccc(Cl)c1	none (no result: VIM-2 inh, core dimer inh, IMP-1 inh)
O=C(NCc1ccco1)C(c1ccco1)N(C(=O)Cn1nnc2ccccc21)c1ccc2c(c1)CCC2 (stereo not drawn)	core dimer inh 50
Cc1ccc(C2=NN=C(NC(=O)CSc3nnc4c5ccccc5n(C)c4n3)SC2)cc1	NadD block 82
COc1ccc(C2C(C(=O)c3ccco3)=C(O)C(=O)N2c2nnc(C)s2)cc1 (stereo not drawn)	none
O=C(Cc1coc2cc3c(cc12)CCC3)OCc1cc(=O)n2c(n1)sc1ccccc12	core dimer inh 57
CCN(CC)CCCNc1nc2cc(OC)c(OC)cc2c2nc(-c3ccccc3)nn12	none
Cc1[nH]c2c(C)cccc2c1CCNC(=O)c1ccc2c(c1[N+](=O)[O-])C(=O)c1ccccc1C2=O	core dimer inh 59.6, NadD block 35.3
O=C(CCCc1nc(-c2ccccc2Cl)no1)NCc1cccnc1	IMP-1 inh 5.7
CCCCNc1c([N+](=O)[O-])c(=O)n(C)c2ccccc12	none
Cc1ccc(Nc2nnc(SCc3cc(=O)n4ccsc4n3)s2)c(C)c1	none
O=C(NCc1ccccc1)c1ccc(CS(=O)Cc2cccc(Cl)c2)o1 (stereo not drawn)	none (no result: VIM-2 inh, core dimer inh, IMP-1 inh)
NC(=O)C1CCN(C2=C(NS(=O)(=O)c3ccccc3)C(=O)c3ccccc3C2=O)CC1	VIM-2 inh 8.8
CCOCCCNC(=O)c1cc2c(=O)n(CC)c3ccccc3c2s1	VIM-2 inh 7.9
O=C(O)C1=C(C(=O)N2CCN(C(=O)c3ccco3)CC2)CCCC1	IMP-1 inh 12.3
Fc1ccc(F)c(CNc2ncnc3cc(Cl)ccc23)c1	none
COc1ccc(NC(=O)C(=O)N/N=C/c2cc(C)n(-c3cccc(Cl)c3Cl)c2C)c(OC)c1	NadD block 35.7
CCOc1ccc(-c2cc(C(=O)NCCCn3ccnc3)c3ccccc3n2)cc1	none
COc1ccccc1C(=O)NC(=S)Nc1cccc2cc(O)ccc12	none
Cc1c(NC(=S)N/N=C\c2ccccc2O)c(=O)n(-c2ccccc2)n1C	VIM-2 inh 7.8
c1ccc(CNc2ncnc3sc4c(c23)CCC4)nc1	VIM-2 inh 10.4
COc1ccccc1/C=C(/CC(=O)NCc1ccccc1)c1nc2ccccc2s1	core dimer inh 49
COc1ccccc1/C=c1\sc2nc(-c3ccccc3OC)nn2c1=O	none
COc1ccc(S(=O)(=O)c2c(N)n(Cc3ccco3)c3nc4ccccc4nc23)cc1	core dimer inh 71.9, NadD block 34.3, IMP-1 inh 5.6
CCOC(=O)N1CCN(C2=C(NS(=O)(=O)c3ccccc3)C(=O)c3ccccc3C2=O)CC1	VIM-2 inh 9.4
COc1cc2cc(CN(Cc3nnnn3Cc3ccco3)C3CCCCC3)c(=O)[nH]c2cc1OC	VIM-2 inh 9.3
Cc1ccc(-n2ncc(C(=O)O)c2C2CCN(C(=O)OC(C)(C)C)CC2)cc1	VIM-2 inh 8.4
COC(=O)c1ccccc1NC1=C/C(=N\S(=O)(=O)c2cccs2)c2ccccc2C1=O	IMP-1 inh 5.0
CCN(CC)CCN(C(=O)C1=COCCO1)c1nc2c(OC)ccc(OC)c2s1	VIM-2 inh 8.9
CCCc1nc(SCc2cccnc2)c2c(=O)n(C)c(=O)n(C)c2n1	VIM-2 inh 10.3
CCNC(=O)C12CCC(C)(c3nc4cc(C)c(C)cc4nc31)C2(C)C (stereo not drawn)	none
CCCCCCCCCCCC1=C(O)C(=O)C=C(O)C1=O	NadD block 37 (no result: VIM-2 inh, IMP-1 inh)
CN(CC(=O)Nc1cccc(F)c1)C(=O)CSc1ccccc1	none (no result: VIM-2 inh, IMP-1 inh)
COc1ccccc1N1CCN(C(=O)c2ccc3nc(-c4ccco4)c(-c4ccco4)nc3c2)CC1	none
COc1ccc(C(=O)NC(=S)Nc2cccc3cc(O)ccc23)cc1OC	IMP-1 inh 4.5
COc1ccc2ccccc2c1/C=N/N1C(=O)CSC1=S	IMP-1 inh 22
O=C(N/N=C/c1cc(Cl)cc([N+](=O)[O-])c1O)NC12CC3CC(CC(C3)C1)C2	NadD block 40.0
COC/C=C/C1=CC2=CC(=O)C(C)(OC(=O)c3ccco3)C(=O)C2=CO1 (stereo not drawn)	core dimer inh 50.8 (no result: VIM-2 inh, NadD block, IMP-1 inh)
CC(C)OCCCNC(=O)c1cc2c(=O)n(C)c3ccccc3c2n1C	VIM-2 inh 10
Cc1ccc(CS(=O)(=O)Cc2ccc(C(=O)NCCCN3CC(C)CC(C)C3)o2)cc1 (stereo not drawn)	none

High-throughput results from PubChem.
